Measurements reported in PubChem BioAssay.
Activity calls are given as the source filed them.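 How the source made its calls, unless noted: active means inhibition above 20% together with a positive visual image hit; inconclusive means visual image hit but inhibition not above 20%; inactive means no visual image hit.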

What was measured:
[1] = inhibitors of TNFa-induced NFkB p65 translocation, primary screen, imaging, HUVEC, MLSMR starter and 10KST1 sets (AID 438); conditions: HUVEC TNFa-induced p65 nuclear translocation; cell count: measured here: nuclei count (cytotoxicity indicator), at 2.08 µM; inhibition: at 2 µM, stronger effect = higher value, 0% TNFa-plus-vehicle, 100% no-TNFa wells;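 further: compound added about 3h40 before a 20 min TNFalpha stimulation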;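 on inhibition: signal is the nuclear over cytoplasmic p65 intensity ratio per well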
[2] = reduction of polyQ htt aggregates in cells – imaging, exon1htt(103Q)mCFP cells, high-content imaging, primary screen (AID 483;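 active means visual image review flags a hit and inhibition of aggregation exceeds 20%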;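 further: compound exposure lasted 3 days before fixation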;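 on nuclei count: percent of the per-plate median nuclei count of sample wells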); conditions: exon1htt(103Q)mCFP cell line, aggregate imaging, at 2 µM; inhibition of aggregation: stronger effect = higher value; nuclei count: measured here: cell count, toxicity
[3] = endothelial E-selectin expression blockers – imaging, HUVEC, immunofluorescence, MLSMR starter and 10KST1 sets, primary screen (AID 487;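 active means visually confirmed hit in the image check and inhibition above 20%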;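 on inhibition: signal is fraction of cell area covered by stained E-selectin grains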;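 on nuclei count: 100% = median nuclei count of all wells on the same plate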); conditions: HUVEC TNFalpha-induced E-selectin immunofluorescence imaging, at 2 µM; inhibition: stronger effect = higher value; nuclei count: measured here: cell number, toxicity
[4] = molecular target: Voltage-gated potassium channel subunit beta-2 (Rattus norvegicus) (UniProt P62483); experiment: inhibitors of rat Kvbeta2 reductase activity – biochemical, NADPH fluorescence, primary screen (AID 622;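 active means fluorescence slope higher than the sample average by over 3 SD, cut at about -0.22 in these data, passing the limit was not always enough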;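 further: slope of raw intensity against log time taken from 70 to 1610 s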); conditions: recombinant KvBeta, 4-cyanobenzaldehyde reduction, at 10 µM, stronger effect = higher value
[5] = molecular target: Voltage-gated potassium channel subunit beta-2 (Rattus norvegicus) (UniProt P62483); experiment: enhancers of rat Kvbeta2 NADPH turnover – biochemical, NADPH fluorescence, primary screen (AID 623;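 active means NADPH fluorescence slope more negative than the mean of all samples by about 3 SD, 99.7% confidence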;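 further: fluorescence intensity change per second fitted from 20 to 320 s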); conditions: Recombinant KvBeta, NADPH fluorescence decrease slope, 10 min; at 10 µM; stronger effect = lower value
[6] = molecular target: Alpha-2C adrenergic receptor (Homo sapiens) (UniProt P18825); experiment: compounds altering alpha2C-coupled GIRK flux – cell-based, HEK293 alpha2C/GIRK1/2, thallium flux, primary screen (AID 624;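 active means fluorescence slope after compound addition differing from the mean of all screened samples at 99.7% confidence, in either direction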;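 further: slope of fluorescence ratio to pre-addition baseline per second over 15 to 24 s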); conditions: thallium flux BTC fluorescence, at 10 µM, actives lie on both sides
[7] = inhibitors of larval lipid processing in zebrafish, primary screen, whole organism, PED6 fluorescence, gall bladder and intestine (AID 686;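 active means a full or partial loss of lipid-probe fluorescence in the fish gall bladder, intestine or both, judged by eye; inactive means no fluorescence loss, or compound toxic to the fish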;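 further: larvae 5 to 7 days old with five fish per well; signal comes from phospholipase A2 cleavage of quenched PED6 carried via bile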); conditions: Zebrafish larvae PED6 lipid processing, fluorescence scoring; screened at 20 µM (by protocol)
Summary of the method: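 Incubation: overnight exposure of larvae to compound plus PED6 / Test system: live zebrafish larvae aged 5-7 days, whole organism / Amount: 5 larvae per well / Read-out basis: visual per-well fluorescence inhibition score / Signal: visual fluorescence microscopy scoring of gall bladder, gut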

[8] = blockers of RIG-like receptor reporter activation – cell-based, Sendai virus stimulus, luciferase, 10K MLSCN set, TLR/RLR signaling modifier project, primary screen (AID 602276;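 active means inhibition at or above 50% at 10 µM; inactive means inhibition below 50%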;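 further: firefly luciferase from ISG56 promoter only with Renilla not read in this screen; 0% = Sendai virus plus DMSO and 100% = medium plus DMSO without virus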); conditions: HEK293 RL24 IRF3 luciferase reporter, at 10 µM, stronger effect = higher value
[9] = TLR3 IRF3 reporter activation blockers – cell-based, poly I:C stimulus, luciferase, 10K MLSCN set, primary screen (AID 602277;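 active means inhibition of the reporter signal at or above 50%; inactive means inhibition below 50%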); conditions: HEK293-TLR3 RL24 IRF3 luciferase reporter, at 10 µM, stronger effect = higher value

Alpha-2C adrenergic receptor (Homo sapiens), sequence (P18825 whole entry, looked up): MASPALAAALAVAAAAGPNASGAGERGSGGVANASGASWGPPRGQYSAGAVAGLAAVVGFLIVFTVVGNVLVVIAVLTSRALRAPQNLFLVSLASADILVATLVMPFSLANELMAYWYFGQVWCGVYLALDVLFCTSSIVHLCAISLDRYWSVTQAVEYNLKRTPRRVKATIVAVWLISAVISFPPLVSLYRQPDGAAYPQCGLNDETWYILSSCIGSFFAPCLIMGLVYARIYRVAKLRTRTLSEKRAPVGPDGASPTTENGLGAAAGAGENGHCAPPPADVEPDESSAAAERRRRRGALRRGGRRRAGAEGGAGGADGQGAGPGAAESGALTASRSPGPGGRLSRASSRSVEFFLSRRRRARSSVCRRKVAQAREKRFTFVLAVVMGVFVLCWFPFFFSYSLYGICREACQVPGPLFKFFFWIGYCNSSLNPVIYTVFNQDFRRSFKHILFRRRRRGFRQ
Voltage-gated potassium channel subunit beta-2 (Rattus norvegicus), sequence (P62483 whole entry, looked up): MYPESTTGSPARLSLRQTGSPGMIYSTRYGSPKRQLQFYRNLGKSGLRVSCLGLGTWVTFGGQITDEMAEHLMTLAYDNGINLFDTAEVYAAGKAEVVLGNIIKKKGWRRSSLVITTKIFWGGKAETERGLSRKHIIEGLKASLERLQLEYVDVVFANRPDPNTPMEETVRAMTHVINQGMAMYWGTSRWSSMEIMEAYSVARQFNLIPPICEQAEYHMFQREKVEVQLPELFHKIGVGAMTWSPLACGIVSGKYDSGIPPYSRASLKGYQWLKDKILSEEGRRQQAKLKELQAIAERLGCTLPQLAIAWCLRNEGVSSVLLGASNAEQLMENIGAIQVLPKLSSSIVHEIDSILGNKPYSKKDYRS

Structure (SMILES) | cell count [1] | inhibition [1] | inhibition of aggregation [2] | nuclei count [2] [%] | inhibition [3] | nuclei count [3] [%] | fluorescence slope [4] | NADPH fluorescence slope [5] | slope [6] | outcome [7] | inhibition [8] | inhibition [9]
COc1cc(C)c(Br)cc1S(=O)(=O)N1CCOCC1 | 397 | 6.3% (inactive) | 3.4% (inactive) | 106 | -68.9% (inactive) | 126 | -0.461 (inactive) | -4.2e-05 (inactive) | 0.00698 (inactive) | inactive | 11.9% (inactive) | 4.48% (inactive)
COc1ccc(C(NC(C)=O)c2ccc3cccnc3c2O)c(OC)c1 (centres undefined) | 444 | 2.1% (inactive) | -3% (inactive) | 90.6 | 23.6% (inactive) | 111 | -0.37 (inactive) | -5.8e-05 (inactive) | 0.00602 (inactive) | inactive | -12.8% (inactive) | 61.9% (active)
O=C(Nc1ccncc1)c1cc2ccccc2o1 | 165 | 2.1% (inactive) | 35.8% (inactive) | 101 | -106% (inactive) | 140 | -0.382 (inactive) | -4.4e-05 (inactive) | 0.00527 (inactive) | inactive; toxic | -36.5% (inactive) | -115% (inactive)
O=C(CN(CC1CCCO1)S(=O)(=O)c1ccc(S(=O)(=O)NC2CC2)cc1)Nc1ccccc1 (centres undefined) | 502 | -15.8% (inactive) | 17.8% (inactive) | 83.4 | 12.1% (inactive) | 96.1 | -0.384 (inactive) | -4.7e-05 (inactive) | 0.00436 (inactive) | inactive | 7.42% (inactive) | 7.34% (inactive)
COC(=O)c1c(NC(=O)CCc2ccc(C)o2)sc(C)c1C | 568 | 6.6% (inactive) | 7.9% (inactive) | 79.4 | -69.4% (inactive) | 91 | -0.294 (inactive) | -1.6e-05 (inactive) | 0.00498 (inactive) | inactive | 15.7% (inactive) | 31.1% (inactive)
O=C(CSc1ccc(-c2ccccc2)nn1)N1CCOCC1 | 664 | -5.6% (inactive) | -24% (inactive) | 118 | 57.9% (active) | 132 | -0.452 (inactive) | -4.4e-05 (inactive) | 0.00495 (inactive) | inactive | 5.28% (inactive) | -10.6% (inactive)
COc1ccc(-n2nc3cc(C)c(N)c(Br)c3n2)cc1 | 336 | -6.8% (inactive) | 3.9% (inactive) | 59.9 | -17.3% (inactive) | 83.5 | -0.411 (inactive) | -4.9e-05 (inactive) | 0.00393 (inactive) | inactive | -10.7% (inactive) | -36.5% (inactive)
CCOC(=O)Cn1nnnc1CN(Cc1ccc(OC)cc1)Cc1cc2cc(C)ccc2[nH]c1=O | 623 | -4.9% (inactive) | -27% (inactive) | 112 | 62.8% (inactive) | 135 | -0.384 (inactive) | 6.1e-07 (inactive) | 0.00608 (inactive) | inactive | -4.16% (inactive) | -1.51% (inactive)
Cc1nc2ccc(C(=O)O)cc2c2c1CC(C)S2 (centres undefined) | 462 | -3.8% (inactive) | -4% (inactive) | 106 | -20.4% (inactive) | 104 | -0.38 (inactive) | -4.3e-05 (inactive) | 0.00518 (inactive) | inactive | 13.9% (inactive) | 11.7% (inactive)
Cc1cc(=O)c2n(Cc3ccccc3Cl)nc[n+]2[nH]1 | 800 | 6% (inactive) | 3% (inactive) | 97.2 | -111% (inactive) | 120 | -0.397 (inactive) | -5.7e-05 (inactive) | 0.00447 (inactive) | inactive | 5.55% (inactive) | 8.5% (inactive)
Cn1c(C(=O)NCc2cccnc2)cc2sccc21 | 560 | -4.9% (inactive) | 1.2% (inactive) | 104 | -25% (inactive) | 110 | -0.436 (inactive) | 3.4e-05 (inactive) | 0.00497 (inactive) | inactive | -11.9% (inactive) | -21.5% (inactive)
Cc1ccc(OCC(O)Cn2c(NCCc3ccccc3)nc3c2c(=O)[nH]c(=O)n3C)cc1 (centres undefined) | 421 | -1.8% (inactive) | -12.3% (inactive) | 107 | -5.4% (inactive) | 113 | -0.444 (inactive) | 5.3e-06 (inactive) | 0.00534 (inactive) | inactive | -0.0675% (inactive) | 1.64% (inactive)
CCCn1nnc(NCc2ccc(OCc3cccs3)c(OC)c2)n1 | 226 | -5.8% (inactive) | 7.5% (inactive) | 90 | -51.4% (inactive) | 99 | -0.467 (inactive) | -3.7e-05 (inactive) | 0.00561 (inactive) | inactive | 8.88% (inactive) | 6.19% (inactive)
COc1ccccc1-n1c(SCC(=O)NC(C)(C)C)nnc1-c1ccco1 | 662 | -13.1% (inactive) | 6.2% (inactive) | 87.8 | -53% (inactive) | 117 | -0.504 (inactive) | -2.6e-05 (inactive) | 0.0043 (inactive) | inactive | 10.4% (inactive) | 15.6% (inactive)
CC(=O)Nc1ccc(Cc2ccncc2)cc1 | 528 | -7.4% (inactive) | 14.9% (inactive) | 93.3 | -40.3% (inactive) | 115 | -0.39 (inactive) | -4.8e-05 (inactive) | 0.00486 (inactive) | inactive | 6.14% (inactive) | 4.37% (inactive)
Cc1cc(N2C(=O)CC(N3CCN(c4ccc(C(=O)c5cccs5)cc4)CC3)C2=O)no1 (centres undefined) | 654 | 10.8% (inactive) | -3% (inactive) | 112 | -31.2% (inactive) | 93.1 | -0.392 (inactive) | -4.4e-05 (inactive) | 0.00594 (inactive) | inactive | -4.13% (inactive) | -9.36% (inactive)
C=CCNc1nc2c(c(=O)n(C)c(=O)n2C)n1CCCCCC | 438 | 4.7% (inactive) | -8% (inactive) | 94.9 | 4% (inactive) | 107 | -0.39 (inactive) | -3.7e-05 (inactive) | 0.00457 (inactive) | inactive | 8.07% (inactive) | -34.5% (inactive)
CCOC(=O)c1sc(NC(=O)CSc2ncn(-c3ccccc3)n2)nc1C | 527 | -6.5% (inactive) | 14.5% (inactive) | 102 | -8% (inactive) | 69.6 | -0.363 (inactive) | 2.2e-05 (inactive) | 0.00535 (inactive) | inactive | 13.7% (inactive) | 13% (inactive)
CSc1nnc(-c2cnccn2)n1Cc1ccccc1 | 386 | 2.9% (inactive) | -2.6% (inactive) | 101 | 5.7% (inactive) | 121 | -0.481 (inactive) | -5.6e-07 (inactive) | 0.00544 (inactive) | inactive | -5.1% (inactive) | 2.59% (inactive)
COc1ccccc1N1CCN(C(=O)C2CCN(S(=O)(=O)c3ccc(F)cc3)CC2)CC1 | 676 | 11.9% (inactive) | 6.6% (inactive) | 108 | -23.6% (inactive) | 96.3 | -0.415 (inactive) | -2.3e-05 (inactive) | 0.00451 (inactive) | inactive | -6.92% (inactive) | -9.69% (inactive)
COc1ccc(C(=O)CSc2nnc(-c3ccc(C)cc3)o2)cc1 | 419 | 11.2% (inactive) | -14.9% (inactive) | 109 | -69.4% (inactive) | 112 | -0.371 (inactive) | -1.3e-05 (inactive) | 0.00862 (inactive) | inactive | -16.3% (inactive) | -18.5% (inactive)
Cc1cc(-c2ccccc2)nc(SCc2ccc(C(=O)O)o2)n1 | 398 | -1.3% (inactive) | 0.6% (inactive) | 86.2 | -106% (inactive) | 105 | -0.373 (inactive) | -6.9e-05 (inactive) | 0.00508 (inactive) | inactive | 7.19% (inactive) | 8.59% (inactive)
Cc1cc(C)c(NC2=NCC(=O)N2C2CCCCC2)c(C)c1 | 638 | -2.2% (inactive) | 5.3% (inactive) | 122 | -32.7% (inactive) | 114 | -0.389 (inactive) | 1.7e-05 (inactive) | 0.00607 (inactive) | inactive | -0.88% (inactive) | -0.177% (inactive)
CCOc1nc(NCCC2=CCCCC2)nc(N2CCOCC2)n1 | 450 | 2.7% (inactive) | 6.3% (inactive) | 84 | -23.8% (inactive) | 96.5 | -0.364 (inactive) | -5.8e-05 (inactive) | 0.00441 (inactive) | inactive | 10.2% (inactive) | 5.8% (inactive)
CC(=O)NCCC(=O)Nc1ccc(C)c(F)c1 | 417 | -4.4% (inactive) | -5.1% (inactive) | 109 | -55.7% (inactive) | 110 | -0.451 (inactive) | -1.3e-05 (inactive) | 0.00617 (inactive) | inactive | -3.46% (inactive) | -7.08% (inactive)
CCN(C(=O)c1cccs1)c1nnc(-c2ccncc2)s1 | 737 | -7.1% (inactive) | -14.4% (inactive) | 104 | -80% (inactive) | 115 | -0.374 (inactive) | -7.1e-05 (inactive) | 0.00498 (inactive) | inactive | -7.04% (inactive) | -41.1% (inactive)
O=C(NCC(=O)N(c1cccnc1)C(C(=O)NC1CCCCC1)c1cccnc1)c1ccco1 (centres undefined) | 424 | 6.8% (inactive) | 6.3% (inactive) | 109 | -37.8% (inactive) | 110 | -0.39 (inactive) | -5.1e-05 (inactive) | 0.00388 (inactive) | inactive | 9.81% (inactive) | 6.29% (inactive)
